# Compounds with a hit are over-represented: about 3.5% of the library has one in this group of screens.
# MrgX1 allo act: positive allosteric modulators of MrgX1, primary screen, HEK293 cells, Fluo-4 calcium flux; Mas-related G-protein coupled receptor member X1 (Homo sapiens), Q96LB2; FDSS; stronger effect = higher value; B-score at 10 µM; hit rate 0.63% among 310,000; AID 588675, 2011;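 active = plate-corrected calcium response at least 3 library SD above typical, normal starting fluorescence, not activating the receptor alone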;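 also: compound read alongside a low EC10 to EC30 dose of BAM8-22 agonist; peak minus trough fluorescence over baseline measured at the second addition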
# Target sequence (Q96LB2 whole entry, looked up): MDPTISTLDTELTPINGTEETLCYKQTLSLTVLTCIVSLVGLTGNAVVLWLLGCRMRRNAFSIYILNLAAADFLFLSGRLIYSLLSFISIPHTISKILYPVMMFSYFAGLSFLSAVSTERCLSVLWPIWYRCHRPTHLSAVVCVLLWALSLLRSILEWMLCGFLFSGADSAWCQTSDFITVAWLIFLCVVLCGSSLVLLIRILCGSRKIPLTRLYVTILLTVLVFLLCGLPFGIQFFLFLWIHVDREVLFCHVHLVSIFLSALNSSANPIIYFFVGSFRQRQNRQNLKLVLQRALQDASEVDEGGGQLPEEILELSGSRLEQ
# RGS4 inh: RGS4 inhibitors, primary screen, cell-based, HEK293 M3R inducible RGS4, calcium flux; Fluo-4 calcium flux; stronger effect = higher value; triggered by carbachol at its EC20; B-score at 10 µM; Regulator of G-protein signaling 4 (Homo sapiens), P49798; hit rate 0.45% among 310,000;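 active = B-score, a plate-corrected calcium signal, over three deviations above library mean, with baseline fluorescence within five deviations of library mean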;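 also: RGS4 expression induced by doxycycline in cells with stable M3 receptor; B-score is computed from the integrated fluorescence ratio over baseline after carbachol; higher B-score means a larger calcium signal and so more RGS4 inhibition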
# MrgX1 antag: antagonists of human MrgX1 receptor, primary screen, HEK293 cells, Fluo-4 calcium flux; hit rate 1.3% among 310,000; BAM8-22 antagonism; stronger effect = lower value; B-score at 10 µM;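 active = calcium-response B-score plate-corrected more than 3 library SD below zero, starting fluorescence within 5 deviations, no agonist response on first addition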;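 also: peak minus trough fluorescence over baseline after final BAM8-22 challenge near maximal dose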
# MrgX1 agonist: agonists of human MrgX1 receptor, primary screen, HEK293 cells, Fluo-4 calcium flux; hit rate 0.44% among 310,000; Mas-related G-protein coupled receptor member X1 (Homo sapiens), Q96LB2; Fluo-4 calcium fluorescence, agonist mode; stronger effect = higher value; B-score at 10 µM;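 active = calcium response B-score plate-corrected fluorescence ratio at least 3 library SD, with starting fluorescence B-score inside 5 SD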
#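 Material: MrgX1-expressing HEK293 cells / Dosing: compound as first of three additions / Incubation: overnight seeding, then 1 h dark dye loading / Signal: Fluo-4 NW calcium fluorescence / Evaluation: B-scored fluorescence response ratio / Benchmarks: positive and negative control wells on each plate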
# RGS4 pot: RGS4 potentiators or activators, primary screen, cell-based, HEK293 M3R inducible RGS4, calcium flux | carbachol calcium flux Fluo4; stronger effect = lower value | hit rate 0.92% among 310,000 | B-score at 10 µM | AID 463111, 2010;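 active = B-score of the integrated calcium signal more than 4 SD below the library mean, with starting fluorescence not abnormally high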;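 also: negative B-score means reduced calcium response which marks RGS4 activation or potentiation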
#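 System: HEK293 FlpIn-TREx cells, stable M3R, doxycycline-inducible RGS4. Timing: overnight RGS4 induction, 30 min dye load 37 °C, 20 min compound RT. Also added: carbachol, ECmax concentration. Measured by: Fluo4 fluorescence kinetic imaging of calcium. Evaluation: integrated calcium ratio converted to B score.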
# The depositor's hits bear a star; i = inactive; . = no result given.
SMILES,MrgX1 allo act,RGS4 inh,MrgX1 antag,MrgX1 agonist,RGS4 pot
CCOC(=O)c1c(CN2CCN(C)CC2)n(C)c2cc(Br)c(OC)cc12,i,i,i,i,i
CN(CC(=O)Nc1ccccc1Cl)CC(=O)Nc1ccccc1[N+](=O)[O-],10*,i,i,i,i
COc1ccc(-c2ccc3oc(-c4ccc(OC)cc4)c(C#CCO)c3c2)cc1,i,i,i,i,i
Cc1ccc(-n2c(CSc3nc(C)cc(C)n3)nnc2SCC(=O)NCc2ccco2)cc1,i,i,-6.6*,i,i
CCCCC[n+]1cccc2c3ccccc3ccc21,i,i,i,i,i
COc1ccccc1C(=O)NNC(=S)NC(=O)c1ccco1,i,i,i,50*,i
CCN(c1cccc(C)c1)S(=O)(=O)c1csc(C(N)=O)c1,i,i,i,i,i
COc1ccc(NC(=O)COc2coc(CN3CCN(c4ccccc4)CC3)cc2=O)cc1,i,i,-5.7*,i,i
COc1ccccc1C1CC(c2c(-c3ccccc3)c3cc(Cl)ccc3[nH]c2=O)=NN1S(C)(=O)=O (stereo not drawn),i,.,i,i,.
N#CC1=C(N)SC(N)=C(C#N)C1c1c(Cl)cccc1Cl,i,i,i,42*,i
Cc1cc2oc(=O)cc(CN(C)Cc3ccccc3)c2cc1C(C)C,i,i,i,i,i
O=c1ccc2cc3c([nH]c4ccc(Br)cc43)oc-2c1O,11*,i,i,i,i
CC(C)(Oc1ccc(Cl)cc1)C(=O)NC1CCN(Cc2ccccc2)CC1,i,i,i,i,-7*
Cc1c(CCC(=O)N2CCC(C(=O)O)(c3ccccc3)CC2)c(=O)oc2cc3oc4c(c3cc12)CCCC4,i,i,-6.2*,i,i
O=C(c1cc(-c2cccs2)nn1-c1ccccc1)N1CCN(S(=O)(=O)c2ccccc2)CC1,i,i,i,i,-7.2*
N=C1/C(=C\c2ccc(-c3cccc(C(=O)O)c3)o2)C(=O)N=C2SC=C(c3ccccc3)N12,7.1*,i,i,i,i
Nc1nc2c(s1)CCc1c-2cnn1-c1ccccc1,i,i,i,33*,i
C/C(=N\NC(=O)CNc1cccc(Cl)c1C)C1CC1,i,i,i,i,i
CC[C@H](C)/C=C/C1=CC2=C(Cl)C(=O)[C@@]3(C)OC(=O)C(C(=O)[C@H](C)[C@@H](C)O)=C3C2=CO1,10*,i,i,i,i
CCC/C=C1/CCCOC(C(=O)NCc2ccc(S(C)(=O)=O)cc2)(C(F)(F)F)C1 (stereo not drawn),i,i,i,i,i
COc1ccc(/C(C)=N/NC(=O)CNC(=O)c2ccncc2)c(OC)c1,i,i,i,i,i
O=c1c(Cc2c(F)cccc2Cl)c(O)ccn1CCCn1ccnc1,i,i,i,i,i
CCCC[C@H]1COCCS(=O)(=O)N1Cc1cccc([N+](=O)[O-])c1,i,i,i,i,i
Cc1nn(CC(=O)N2CCN(Cc3ccccc3)CC2)c(=O)c2ccccc12,6.9*,i,i,i,i
CCn1c(=O)c2cc(C(=O)N(C)c3ccc(OC)cc3OC)sc2c2ccccc21,i,i,i,i,i
COc1ccc(-c2c[n+](CC(=O)OC3CC(C)CCC3C(C)C)c3n2CCC3)cc1 (stereo not drawn),i,i,-4.9*,i,-7*
COc1ccccc1N(CC(O)COc1c(C)cc(C)cc1C)S(=O)(=O)c1ccccc1 (stereo not drawn),7.9*,i,i,i,i
Cc1cccc(NC(=O)c2ccccc2NC(=O)c2ccco2)c1,i,i,i,i,i
Cc1ccc(N2C(=O)c3ccccc3C2C(=O)c2ccc(C)c(C)c2O)cc1 (stereo not drawn),i,i,i,i,-7*
